The source made the active and inactive calls. No cut-off for these calls is given here.
What was measured:
SW480 = experiment: Induction of apoptosis in human SW480 cells assessed as increase in caspase-3/7 activation at 10 uM incubated for 48 hrs by luminometric caspase-glo 3/7 assay; format: functional, cell-based
Procedure, shortened: (§1)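 Cells in RPMI or DMEM with 10% heat-inactivated FBS and penicillin/streptomycin, 37 °C, 5% CO2, treated with 10 µM compound for 48 h. Caspase-3 and caspase-7 activity read by luminescent Caspase-Glo 3/7 assay, reported as fold induction over untreated cells; mean ± SD of three independent experiments, each in triplicate.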

LN-229 [1] = experiment: Antiproliferative activity against human LN229 cells assessed as reduction in cell viability at 10 uM incubated for 48 hrs in presence of Fe3+ ion by MTT assay; format: functional, cell-based
Procedure, shortened: (§2)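 LN229 and PC3 cells plated, then 24 h later given 10 µM compound with or without 15 µM ZnCl2, CuCl2, FeCl2 or FeCl3 for 48 h. Medium replaced, MTT (12 mM solution) added for 4 h, formazan dissolved in DMSO, absorbance read at 540 nm. Percent viable versus untreated; mean ± SD of three experiments in triplicate.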

PC-3 [2] = experiment: Induction of apoptosis in human PC3 cells assessed as necrotic cells at 10 uM incubated for 24 hrs by annexin V-FITC and propidium iodide staining based flow cytometry analysis (reference value: 0.30 %); format: functional
LN-229 [3] = experiment: Cell cycle arrest in human LN229 cells assessed as cell accumulation at G1 phase at 10 uM incubated for 48 hrs by propidium iodide staining based flow cytometry analysis relative to control; format: functional
Granta-519 = experiment: Induction of apoptosis in human GRANTA-519 cells assessed as increase in caspase-3/7 activation at 10 uM incubated for 48 hrs by luminometric caspase-glo 3/7 assay; format: functional, cell-based; procedure, shortened: as §1
LN-229 [4] = experiment: Antiproliferative activity against human LN229 cells assessed as reduction in cell viability at 10 uM incubated for 48 hrs in presence of Zn2+ ion by MTT assay; format: functional, cell-based; procedure, shortened: as §2
PC-3 [5] = experiment: Induction of apoptosis in human PC3 cells assessed as increase in caspase-3/7 activation at 10 uM incubated for 48 hrs by luminometric caspase-glo 3/7 assay; format: functional, cell-based; procedure, shortened: as §1
PC-3 [6] = experiment: Induction of cellular senescence in human PC3 cells assessed as larger volume of cell at 10 uM incubated for 24 hrs by phase contrast microscopy; format: functional, cell-based
Procedure, shortened: (§3)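 LN229 and PC3 cells, 12×10^4 per well in 6-well plates, treated with 10 µM compound for 24 h. Senescence-associated β-gal staining: fixed in 2% formaldehyde/0.2% glutaraldehyde for 10 min at RT, stained with 1 mg/mL X-gal at 37 °C for 24 h without CO2. Blue cells counted in at least 10 fields at 10x and given as percent of total; four independent experiments. Morphology viewed by phase contrast at ×100.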

Homo sapiens = species: Homo sapiens; experiment: Induction of apoptosis in human UPN2 cells assessed as increase in caspase-3/7 activation at 10 uM incubated for 48 hrs by luminometric caspase-glo 3/7 assay; format: functional, cell-based; procedure, shortened: as §1
PC-3 [7] = experiment: Induction of apoptosis in human PC3 cells assessed as increase in early and late apoptotic cells at 10 uM incubated for 72 hrs by annexin V-FITC and propidium iodide staining based flow cytometry analysis relative to control; format: functional
PC-3 [8] = experiment: Induction of cellular senescence in human PC3 cells assessed as flattened cells at 10 uM incubated for 24 hrs by phase contrast microscopy; format: functional, cell-based; procedure, shortened: as §3
PC-3 [9] = experiment: Antiproliferative activity against human PC3 cells assessed as reduction in cell viability at 10 uM incubated for 48 hrs in presence of Fe2+ ion by MTT assay; format: functional, cell-based; procedure, shortened: as §2
Jurkat = experiment: Cell cycle arrest in human Jurkat cells assessed as decrease in cell accumulation at G2 phase at 10 uM incubated for 24 hrs by propidium iodide staining based flow cytometry analysis; format: functional
PC-3 [10] = experiment: Induction of cellular senescence in human PC3 cells assessed as cells with irregular shape at 10 uM incubated for 24 hrs by phase contrast microscopy; format: functional, cell-based; procedure, shortened: as §3
PC-3 [11] = experiment: Induction of cellular senescence in human PC3 cells assessed as increase in nuclear size at 10 uM incubated for 24 hrs by phase contrast microscopy; format: functional, cell-based; procedure, shortened: as §3
LN-229 [12] = experiment: Induction of cellular senescence in human LN229 cells assessed as increase in beta-gal-positive cells at 10 uM incubated for 24 hrs by X-Gal staining based microscopic assay relative to control; format: functional
LN-229 [13] = experiment: Induction of cell morphological changes in human LN229 cells assessed as loss of cell adherence at 10 uM incubated for 24 to 48 hrs by phase contrast microscopy; format: functional, cell-based
Procedure, shortened: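 LN229 and PC3 cells exposed to 10 µM compound for the indicated time-points, then imaged live by phase-contrast microscopy for morphology.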

LN-229 [14] = experiment: Cell cycle arrest in human LN229 cells assessed as cell accumulation at S phase at 10 uM incubated for 24 hrs by propidium iodide staining based flow cytometry analysis relative to control; format: functional
MCF7 [15] = experiment: Antiproliferative activity against human MCF7 cells assessed as reduction in cell viability at 10 uM incubated for 48 hrs by cell titer-glo assay; format: functional, cell-based
Procedure, shortened: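 Cells plated and treated 24 h later with 10 µM compound for 48 h; viable cells quantified by CellTiter-Glo ATP luminescence. Expressed as percentage of viable cells relative to untreated; mean ± SD of three independent experiments, each in triplicate.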

MCF7 [16] = experiment: Antiproliferative activity against human MCF7 cells assessed as reduction in cell viability incubated for 48 hrs by cell titer-glo assay; format: functional, cell-based; conditions: MCF7, 48 h
Procedure, shortened: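 Dose-response: cells plated, treated 24 h later for 48 h, then ATP measured by CellTiter-Glo luminescence. IC50 given as mean ± SD from three independent experiments, each in triplicate. Fibroblasts came from individuals. Cells were kept in RPMI or DMEM with 10% heat-inactivated FBS and penicillin/streptomycin at 37 °C, 5% CO2.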

LN-229 [17] = experiment: Metal chelating activity in human LN229 cells assessed as decrease in intracellular concentration of labile zinc ions by measuring reduction in zinquin-Zn2+ complex formation incubated for 12 hrs followed by incubation with fluorophore-zinquin for 30 mins by spectrofluorometric analysis; format: cell-based
Procedure, shortened: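 LN229 cells were treated 12 h, trypsinized, pelleted and checked by Trypan Blue. Then 6x10⁶ cells in 1 mL PBS were loaded with Zinquin 25 μM for 30 min at 37 °C in the dark. Fluorescence was read at ex 370/em 475 nm with a 400–600 nm scan, normalized to cell number, untreated set to 100; four independent experiments.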

PC-3 [18] = experiment: Antiproliferative activity against human PC3 cells assessed as reduction in cell viability at 10 uM incubated for 48 hrs in presence of Fe3+ ion by MTT assay; format: functional, cell-based; procedure, shortened: as §2
LN-229 [19] = experiment: Induction of apoptosis in human LN229 cells assessed as increase in caspase-3/7 activation at 10 uM incubated for 48 hrs by luminometric caspase-glo 3/7 assay; format: functional, cell-based; procedure, shortened: as §1
PC-3 [20] = experiment: Inhibition of colony formation in human PC3 cells at 10 uM incubated for 4 hrs by crystal violet staining based colony counting method; format: functional, cell-based
Procedure, shortened: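 LN229 and PC3 cells treated for 4 h with compound (10 µM) or with etoposide (30 µM positive control), washed, trypsinized and replated at 3000 cells per 60-mm plate. Colonies grown 7–10 days, fixed and stained with 0.5% crystal violet in 70% ethanol, and counted. Reported as percent of control; four independent experiments, each in duplicate.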

LN-229 [21] = experiment: Antiproliferative activity against human LN229 cells assessed as reduction in cell viability at 10 uM incubated for 48 hrs in presence of Fe2+ ion by MTT assay; format: functional, cell-based; procedure, shortened: as §2

Row | SMILES | Activity (SW480) | Activity (LN-229 [1]) | Activity (PC-3 [2]) [%] | Activity (LN-229 [3]) [%] | Activity (Granta-519) | Activity (LN-229 [4]) | Activity (PC-3 [5]) | Activity (PC-3 [6]) | Activity (Homo sapiens) | fold change (FC) (PC-3 [7]) | Activity (PC-3 [8]) | Activity (PC-3 [9]) | Activity (Jurkat) | Activity (PC-3 [10]) | Activity (PC-3 [11]) | Activity (LN-229 [12]) | Activity (LN-229 [13]) | Activity (LN-229 [14]) [%] | Activity (MCF7 [15]) | IC50 (MCF7 [16]) [µM] | further results
1 | c1ccc(CNCCN(CCNCc2ccccn2)Cc2ccc3ccccc3c2)nc1 | Active | Active | 1.53 | 74.7 | Active | inactive | Active | Active | Active | 30 | Active | Active | Active | Active | Active | 90% | Active | 14.8 | Active | 3.19 | Activity (LN-229 [17]): Dose-dependent effect; Activity (PC-3 [18]): Active; Activity (LN-229 [19]): Active; inhibition (PC-3 [20]): inactive; Activity (LN-229 [21]): Active
2 | CN(CCNCc1ccccn1)CCNCc1ccccn1 | Active | Active | 1.78 | 66.1 | Active | inactive | Active | Active | Active | 30 | Active | Active | Active | Active | Active | Active | Active | 15.6 | Active | 3.13 | Activity (LN-229 [17]): Dose-dependent effect; Activity (PC-3 [18]): Active; Activity (LN-229 [19]): Active; inhibition (PC-3 [20]): inactive; Activity (LN-229 [21]): Active
